Data published in ChEMBL document CHEMBL4622869, “Discovery and structure-activity relationships study of positive allosteric modulators of the M3 muscarinic acetylcholine receptor” (Bioorg Med Chem, 2020).

Experiments:
[1] = biological target: Muscarinic acetylcholine receptor M3 (Homo sapiens) (UniProt P20309); test: Positive allosteric modulation of recombinant human muscarinic acetylcholine receptor M3 expressed in CHOK1 cells assessed as increase in carbachol-induced intracellular calcium flux at 10 uM preincubated for 5 mins followed by carbachol addition by Fluo4-AM dye based FLIPR assay relative to carbachol; type: functional, cell-based; details: CHO-K1
Summary of the method: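 CHO-K1 cells stably expressing human or rat M1–M5; M2 and M4 lines also co-express human Gα16. Cells loaded with 3.1 μM Fluo-4 AM in HBSS/20 mM HEPES pH 7.5/BSA/2.5 mM probenecid for ~2 h at room temperature. Test substance at 10 μM final, then carbachol (0.0024 nM–100 μM) ~5 min later; Ca2+ read by FLIPR Tetra. Fold shift = carbachol EC50 without / with test substance, from logistic fits.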

Thrombopoietin receptor = biological target: T1, Thrombopoietin receptor (Homo sapiens, UniProt P40238); test: Agonist activity at recombinant human c-Mpl receptor transfected in BA/F3 cells assessed as increase in cell proliferation by cell counting analysis; type: cell-based; details: baf3
T1 sequence (P40238 whole entry): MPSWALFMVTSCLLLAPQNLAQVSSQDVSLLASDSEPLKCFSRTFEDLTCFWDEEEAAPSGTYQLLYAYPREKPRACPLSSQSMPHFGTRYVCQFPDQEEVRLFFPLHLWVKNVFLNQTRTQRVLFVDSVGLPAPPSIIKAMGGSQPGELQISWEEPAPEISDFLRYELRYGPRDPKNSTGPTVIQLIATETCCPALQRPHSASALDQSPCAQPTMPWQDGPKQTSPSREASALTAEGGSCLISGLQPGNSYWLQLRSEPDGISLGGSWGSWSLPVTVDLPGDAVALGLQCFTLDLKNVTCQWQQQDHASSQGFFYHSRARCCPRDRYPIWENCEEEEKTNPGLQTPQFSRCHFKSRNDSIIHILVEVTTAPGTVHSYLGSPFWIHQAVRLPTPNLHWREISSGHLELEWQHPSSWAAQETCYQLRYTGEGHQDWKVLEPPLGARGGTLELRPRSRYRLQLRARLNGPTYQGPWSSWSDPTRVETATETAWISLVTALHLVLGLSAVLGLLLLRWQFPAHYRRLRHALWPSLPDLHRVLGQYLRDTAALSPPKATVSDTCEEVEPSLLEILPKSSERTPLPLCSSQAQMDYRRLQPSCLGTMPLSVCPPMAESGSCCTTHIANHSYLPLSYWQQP
Summary of the method: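 Ba/F3 cells stably transfected with human c-Mpl by electroporation with blasticidin selection. 1×10^4 cells/well in RPMI-1640 with 10% FBS, with test substance (100 nM to 10 μM final), overnight at 37°C in 5% CO2. Cell Counting Kit added for about 5 h, then A450 read. Scale: untreated wells 0%, reference c-Mpl agonist at 1 μM 100%. EC30 from logistic regression.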

Muscarinic acetylcholine receptor M3 (Homo sapiens), sequence (P20309 whole entry, looked up): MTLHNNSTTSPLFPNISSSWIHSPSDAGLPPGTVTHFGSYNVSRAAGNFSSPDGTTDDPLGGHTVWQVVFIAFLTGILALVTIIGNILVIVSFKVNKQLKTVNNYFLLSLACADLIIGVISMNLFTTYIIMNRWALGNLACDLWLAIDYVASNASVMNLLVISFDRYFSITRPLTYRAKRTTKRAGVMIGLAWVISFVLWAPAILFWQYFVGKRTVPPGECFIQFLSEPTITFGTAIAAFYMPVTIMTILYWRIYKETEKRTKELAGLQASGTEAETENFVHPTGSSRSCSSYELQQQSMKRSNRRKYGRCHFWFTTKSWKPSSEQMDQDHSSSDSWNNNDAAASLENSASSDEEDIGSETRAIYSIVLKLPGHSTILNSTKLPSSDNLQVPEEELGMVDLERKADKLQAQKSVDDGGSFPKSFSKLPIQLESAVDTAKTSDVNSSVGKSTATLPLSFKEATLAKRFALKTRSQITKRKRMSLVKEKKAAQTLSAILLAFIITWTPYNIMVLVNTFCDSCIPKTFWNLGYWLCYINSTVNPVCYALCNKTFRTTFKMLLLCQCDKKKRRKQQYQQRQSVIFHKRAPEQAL

Row | SMILES | fold change (FC) [1] | EC30 (Thrombopoietin receptor)
1 | COc1ccc(-c2nc(NC(=O)c3cnc(N4CCC(C(=O)O)CC4)cn3)sc2CN2CCC[C@H]2C)cc1C(F)(F)F.Cl.Cl | 73 | > 10 µM
2 | COc1ccc(-c2nc(NC(=O)c3cnc(OCC(=O)O)cn3)sc2CN2CCCC(C)(C)C2)cc1C(F)(F)F | 175 | –
3 | COc1ccc(-c2nc(NC(=O)c3cnc(N4CCC(C(=O)O)CC4)cn3)sc2CN2CCC[C@@H]2C)cc1C(F)(F)F.Cl.Cl | 25 | > 10 µM
4 | COc1ccc(-c2nc(NC(=O)c3cnc(C(=O)O)cn3)sc2CN2CCCC(C)(C)C2)cc1C(F)(F)F | 39 | –
5 | C[C@@H]1CCCN1Cc1sc(NC(=O)c2cnc(N3CCC(C(=O)O)CC3)nc2)nc1-c1cc(Cl)cs1 | 65 | –
6 | COc1ccc(-c2nc(NC(=O)c3cnc(N(C)CC(=O)O)cn3)sc2CN2CCCC(C)(C)C2)cc1C(F)(F)F | 137 | –
7 | COC[C@@H]1CCCN1Cc1sc(NC(=O)c2cnc(N3CCC(C(=O)O)CC3)cn2)nc1-c1ccc(OC)c(C(F)(F)F)c1.Cl.Cl | 72 | > 10 µM
8 | C[C@@H]1CCCN1Cc1sc(NC(=O)c2cnc(N3CCC(C(=O)O)CC3)cn2)nc1-c1cc(Cl)cc(C(F)(F)F)c1.Cl.Cl | 168 | 0.15 µM
9 | C[C@@H]1CCCN1Cc1sc(NC(=O)c2cnc(N3CCC(C(=O)O)CC3)cn2)nc1-c1cc(Cl)cs1.Cl.Cl | 186 | 0.35 µM
10 | C[C@@H]1CCCN1Cc1sc(NC(=O)c2cnc(N3CCC(C(=O)O)CC3)cn2)nc1-c1ccc(Cl)c(C(F)(F)F)c1.Cl.Cl | 118 | 1.72 µM
11 | COc1ccc(-c2nc(NC(=O)c3ccc(O)cc3)sc2CN2CCCC(C)(C)C2)cc1C(F)(F)F | 8.9 | –
12 | CCC[C@@H]1CCCN1Cc1sc(NC(=O)c2cnc(N3CCC(C(=O)O)CC3)cn2)nc1-c1ccc(OC)c(C(F)(F)F)c1.Cl.Cl | 128 | > 10 µM
13 | COCCN(Cc1sc(NC(=O)c2cnc(N3CCC(C(=O)O)CC3)cn2)nc1-c1ccc(OC)c(C(F)(F)F)c1)CC(C)C.Cl.Cl | 84 | > 10 µM
14 | COc1ccc(-c2nc(NC(=O)c3cnc(NCC(=O)O)cn3)sc2CN2CCCC(C)(C)C2)cc1C(F)(F)F | 162 | –
15 | C[C@@H]1CCCN1Cc1sc(NC(=O)c2cnc(N3CCC(C(=O)O)CC3)c(F)c2)nc1-c1cc(Cl)cs1.Cl.Cl | 132 | 0.0032 µM
16 | COc1ccc(-c2nc(NC(=O)c3cnc(N4CCC(C(=O)O)CC4)cn3)sc2CN2CCCC(C)(C)C2)cc1C(F)(F)F.Cl.Cl | 238 | > 10 µM
17 | C[C@@H]1CCCN1Cc1sc(NC(=O)C2CCN(c3ccc(C(=O)O)cn3)CC2)nc1-c1cc(Cl)cs1 (racemic) | 2.8 | –
18 | COc1ccc(-c2nc(NC(=O)c3ccc(OCC(=O)O)cc3)sc2CN2CCCC(C)(C)C2)cc1C(F)(F)F | 204 | –
19 | COc1ccc(-c2nc(NC(=O)c3cnc(N4CCC(C(=O)O)CC4)cn3)sc2CN2CCCC[C@H]2C)cc1C(F)(F)F.Cl.Cl | 94 | > 10 µM
